For test [1], the system named is J774. Briefly: Inhibition of mouse J774 cell survival by alamar blue viability assay. It counts as functional, cell-based. The method in brief: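 J774 cells were seeded at 10⁴ per well in […] with 10% FCS and penicillin/streptomycin and grown overnight. Compounds were then added for 48 h. Alamar Blue was added for a further 3 h and viability was read as fluorescence (ex 530, em 590 nm). There were at least three independent experiments, n = 5 each, and IC₅₀ was fitted.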

In test [2] the test system is Mus musculus. In words: Inhibition of ovariectomy-induced bone loss in C57/BL6 mouse at 5 mg/kg/day, ip. It counts as functional, organism-based. In outline:
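Nine-week-old female C57/BL6 mice were ovariectomized or sham-operated. Starting 2 days after surgery, they received 5 (mg/kg)/day intraperitoneally in corn oil for 21 days; controls received oil alone. The study ended on day 23. Bone at the right tibial metaphysis was measured by µCT at 5 µm resolution over 200 slices distal to the growth plate. Results are % change from sham, ±SEM, n = 6.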

The species named for test [3] is Homo sapiens. Briefly: Inhibition of RANKL-activated NF-kappaB.
The species entered for test [4] is Homo sapiens. Briefly: Inhibition of TNF-alpha-activated NF-kappaB.
Test [5] concerns Osteoclast. In words: Inhibition of mouse osteoclast survival. It is filed as functional, cell-based. The method in brief: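 Mouse bone marrow from femora and tibiae was grown 3 days with 100 ng/mL M-CSF. Adherent cells were seeded on dentine slices (4 × 10⁴ cells/mL) with 100 ng/mL RANKL and 25 ng/mL M-CSF for 7 days. Compounds were present for 72 h from day 4. TRAcP-positive cells with ≥3 nuclei were counted as % of vehicle. Three experiments, n = 5 each.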

The subject of test [6] is Osteoclast. Briefly: Apoptosis of osteoclast at 5 to 20 uM. It is filed as functional, cell-based. The conditions noted are these: Homo sapiens.
Test [7] has as its system Macrophage. In words: Apoptosis of macrophage at 5 to 20 uM. It counts as functional, cell-based. The conditions noted are these: Homo sapiens.
The subject of test [8] is Osteoblast. In words: Effect on apoptosis of osteoblast. It is filed as functional, cell-based. The conditions noted are these: Homo sapiens.
For test [9], the system named is Hepatocyte. In words: Effect on apoptosis of hepatocyte. It is filed as functional, cell-based. The conditions noted are these: Homo sapiens.

Active and inactive are the calls of the source. The rule behind the calls is not given here.

As a reminder, the IC50 is the concentration that gives 50% inhibition. Low readings indicate inhibition by little substance, high ones a need for much substance.

Take `O=S(=O)(NCCCCO)c1ccc(-c2ccccc2)cc1C(F)(F)F`: the IC50 in test [1] was found to be 4.5 µM.
On to `COc1cc(S(=O)(=O)NCCCCCO)ccc1-c1ccc(F)cc1F`, for which, in test [1], the IC50 is 33 µM.
Regarding `O=S(=O)(NCCCCO)c1ccc(-c2ccccc2I)cc1`, in [1], 5.5 µM corresponded to half-maximal inhibition (IC50).
For the compound `O=S(=O)(NCCCCCO)c1ccc(-c2ccc(Br)cc2)cc1`, the IC50 in test [1] was determined as 9 µM.
As for `Cc1cc(S(=O)(=O)NCCCCO)ccc1-c1ccc(F)cc1F`, the result in test [2], in test [3] and in test [4] was Active. Moreover, the results for the IC50 in test [5] and in [1] were 0.15 µM and 0.8 µM, respectively.
`O=S(=O)(NCCCCO)c1ccc(-c2ccc(Br)cc2F)cc1` came in with a half-maximal inhibitory concentration (IC50) in [1] of 3 µM.
For `Cc1ccc(-c2ccc(S(=O)(=O)NCCCCCO)cc2)cc1`, the IC50 in [1] amounted to 13 µM.
On the same count and under the same terms, to `O=C(O)c1ccc(-c2ccc(S(=O)(=O)NCCCCCO)cc2)cc1` belongs 33 µM; to `O=S(=O)(NCCCCO)c1ccccc1-c1ccc(F)cc1`, over 50 µM.
Consider `O=S(=O)(NCCCCCO)c1ccc(-c2ccc(O)cc2)cc1`, for which, in test [1], the IC50 stood at 21 µM.
On the same count and under the same terms, with `O=S(=O)(NCCCCO)c1cccc(-c2ccc(C(F)(F)F)cc2)c1` the figure was over 50 µM.
On the same count and under the same terms, to `O=S(=O)(NCCCCCO)c1ccc(-c2ccc(F)c(F)c2)cc1` belongs 16 µM.
On the same count and under the same terms, to `N#Cc1ccc(-c2ccc(S(=O)(=O)NCCCCCO)cc2)cc1` belongs 12 µM; to `O=S(=O)(NCCCCCO)c1ccc(-c2ccc(C(F)(F)F)cc2C(F)(F)F)cc1`, 2 µM.
For `O=S(=O)(NCCCCO)c1ccc(-c2ccccc2)cc1`, the outcome in [3] and in test [4] was Active. Moreover, the IC50 in test [5] was found to be 8 µM; in test [1], 18 µM.
For `COc1ccccc1-c1ccc(S(=O)(=O)NCCCCCO)cc1`, the IC50 in test [1] worked out at 31 µM.
In the case of `O=S(=O)(NCCCCCO)c1ccc(-c2ccc(F)cc2F)cc1`, the IC50 in [1] was found to be 4.5 µM.
Consider `Cc1cc(S(=O)(=O)NCCCCO)ccc1-c1ccc(F)cc1`, for which half-maximal inhibition in [1] (IC50) required 2.5 µM.
Consider `O=[N+]([O-])c1cccc(-c2ccc(S(=O)(=O)NCCCCO)cc2)c1`, for which it took 33 µM to reach half-maximal inhibition in test [1] (IC50).
`Cc1cccc(-c2ccc(S(=O)(=O)NCCCCO)cc2)c1` gave an IC50 in test [1] of 28 µM.
In the case of `O=S(=O)(NCCCCO)c1ccc(-c2ccc(C(F)(F)F)cc2)cc1F`, in [1], the IC50 turned out to be 5 µM.
In test [1], `O=S(=O)(NCCCCO)c1ccc(-c2ccccc2C(F)(F)F)cc1` registered an IC50 of 6 µM.
Regarding `CC(=O)c1ccc(-c2ccc(S(=O)(=O)NCCCCCO)cc2)cc1`, in test [1], the IC50 stood at 11 µM.
Compound `O=S(=O)(NCCCCCO)c1ccc(-c2ccccc2)cc1` registered an IC50 in [1] of 18 µM.
On the same count and under the same terms, to `O=[N+]([O-])c1ccccc1-c1ccc(S(=O)(=O)NCCCCO)cc1` belongs 2 µM; to `CSc1ccc(-c2ccc(S(=O)(=O)NCCCCO)cc2)cc1`, 35 µM; to `O=S(=O)(NCCCCO)c1ccc(-c2ccc(C(F)(F)F)cc2)c(F)c1`, 5.5 µM.
In turn, `CN(C)c1ccc(-c2ccc(S(=O)(=O)NCCCCCO)cc2)cc1` came in with an IC50 in test [1] of 32 µM.
On to `O=S(=O)(NCCCCCCO)c1ccc(-c2ccccc2)cc1`, for which the IC50 in test [1] turned out to be 13 µM.
On to `O=S(=O)(NCCCCO)c1ccc(-c2ccc(F)cc2F)c(C(F)(F)F)c1`, for which the midpoint of inhibition in test [1], the IC50, lay at 0.7 µM.
As for `O=C(OCCCCO)c1ccc(-c2ccccc2)cc1`, the result in test [3], in test [6], in test [7] and in test [4] was Active. The results for the IC50 in test [5], in test [8] and in test [9] were 9 µM, over 100 µM and over 200 µM, respectively.
`O=S(=O)(NCCCCO)c1ccc(-c2ccc(Br)cc2)cc1`: half-maximal inhibition in test [1] (IC50) required 8 µM.
Same read-out and setting: to `O=S(=O)(NCCCCCO)c1ccc(-c2ccc(Cl)cc2Cl)cc1` belongs 2.5 µM.
Still for that read-out and setting: with `O=S(=O)(NCCCCO)c1ccc(-c2ccc(OC(F)(F)F)cc2)cc1` the figure was 8 µM; with `O=S(=O)(NCCCO)c1ccc(-c2ccccc2)cc1`, over 50 µM.
The compound `O=S(=O)(NCCCCO)c1ccc(-c2ccc(C(F)(F)F)cc2)cc1` came in with an IC50 in test [1] of 5 µM.
The compound `O=S(=O)(NCCCCCO)c1ccc(-c2ccc(-c3ccccc3)cc2)cc1` gave an IC50 in [1] of 33 µM.
In the case of `O=S(=O)(NCCCCO)c1ccc(-c2ccc(F)cc2)cc1`, the IC50 in test [1] is 8 µM.
As for `Nc1ccccc1-c1ccc(S(=O)(=O)NCCCCO)cc1`, the IC50 in [1] worked out at 24 µM.

Values taken from ChEMBL document CHEMBL1138201, “Development and characterization of biphenylsulfonamides as novel inhibitors of bone resorption” (J Med Chem, 2006).
